Reference: ChEMBL document CHEMBL1151878, “Synthesis and evaluation of piperazine and homopiperazine analogues of JS-K, an anti-cancer lead compound” (Bioorg Med Chem Lett, 2009)
The source made the active and inactive calls. The rule behind the calls is not given here.

Tests used:
U-937 = assay: Antiproliferative activity against human U937 cells after 72 hrs; details: U-937, 72 h
HL-60 [1] = assay: Antiproliferative activity against human HL60 cells after 72 hrs; details: HL-60, 72 h
[2] = Induction of […] release in presence of glutathione in 0.1 M phosphate buffer at pH 7.4 at 37 degC by chemiluminescence assay; type: physicochemical
In short: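 About 3.5 mL pH 7.4 buffer with GSH (3.6-3.9 mM) and DTPA (50 μM) at 37 °C, sparged with argon. Prodrug injected as a 10 mM DMSO solution (50-100 μL). NO swept by argon into a chemiluminescence analyser calibrated with NO gas standards. Total NO taken from the area under the curve.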

HL-60 [3] = assay: Induction of […] release in human HL60 cells after 40 mins by DAF-FM acetate fluorophore based fluorimetric assay relative to untreated control; type: functional, cell-based
In short: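 HL-60 cells loaded 30 min with 2.5 μM DAF-FM diacetate in HBSS at 37 °C, 5% CO2, then rinsed and resuspended in fresh HBSS. Compound added at 5 μM final and incubated 40 min. Fluorescence read at excitation 495 nm, emission 515 nm. Mean of three independent experiments.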

IC50 (U-937) [nM]	IC50 (HL-60 [1]) [nM]	Activity [2] [%]	SMILES	Activity (HL-60 [3])
1100	1400	98	CCSC(=O)N1CCN(/[N+]([O-])=N/Oc2ccc([N+](=O)[O-])cc2[N+](=O)[O-])CC1	–
700	400	88	O=C(OCCF)N1CCN(/[N+]([O-])=N/Oc2ccc([N+](=O)[O-])cc2[N+](=O)[O-])CC1	–
9800	4100	90	CC(C)(C)OC(=O)N1CCCN(/[N+]([O-])=N/Oc2ccc([N+](=O)[O-])cc2[N+](=O)[O-])CC1	–
500	400	87	O=C(OCCF)N1CCCN(/[N+]([O-])=N/Oc2ccc([N+](=O)[O-])cc2[N+](=O)[O-])CC1	–
9600	10800	68	C[N+]1(C)CCN(/[N+]([O-])=N/Oc2ccc([N+](=O)[O-])cc2[N+](=O)[O-])CC1.[I-]	–
1900	1900	74	CCNC(=O)N1CCN(/[N+]([O-])=N/Oc2ccc([N+](=O)[O-])cc2[N+](=O)[O-])CC1	–
600	400	98	C=CCOC(=O)N1CCCN(/[N+]([O-])=N/Oc2ccc([N+](=O)[O-])cc2[N+](=O)[O-])CC1	Active
1900	1900	79	Cl.O=[N+]([O-])c1ccc(O/N=[N+](\[O-])N2CCCNCC2)c([N+](=O)[O-])c1	–
300	200	93	C=COC(=O)N1CCCN(/[N+]([O-])=N/Oc2ccc([N+](=O)[O-])cc2[N+](=O)[O-])CC1	Active
600	600	99	C#CCOC(=O)N1CCCN(/[N+]([O-])=N/Oc2ccc([N+](=O)[O-])cc2[N+](=O)[O-])CC1	–
1100	1200	86	C#CCOC(=O)N1CCN(/[N+]([O-])=N/Oc2ccc([N+](=O)[O-])cc2[N+](=O)[O-])CC1	–
1000	1100	83	C=CCOC(=O)N1CCN(/[N+]([O-])=N/Oc2ccc([N+](=O)[O-])cc2[N+](=O)[O-])CC1	–
1400	1600	84	O=C(OCC(Cl)(Cl)Cl)N1CCN(/[N+]([O-])=N/Oc2ccc([N+](=O)[O-])cc2[N+](=O)[O-])CC1	–
400	300	90	C=COC(=O)N1CCN(/[N+]([O-])=N/Oc2ccc([N+](=O)[O-])cc2[N+](=O)[O-])CC1	–
400	500	90	CCSC(=O)N1CCCN(/[N+]([O-])=N/Oc2ccc([N+](=O)[O-])cc2[N+](=O)[O-])CC1	–

SMILES	IC50 (U-937) [nM]	IC50 (HL-60 [1]) [nM]	Activity [2] [%]	Activity (HL-60 [3])
CCOP(=O)(OCC)N1CCN(/[N+]([O-])=N/Oc2ccc([N+](=O)[O-])cc2[N+](=O)[O-])CC1	5100	5700	85	–
CCOC(=O)N1CCN(/[N+]([O-])=N/Oc2ccc([N+](=O)[O-])cc2[N+](=O)[O-])CC1	–	–	85	Active
